Results reported in ChEMBL document CHEMBL4342509, “New 8-Nitroquinolinone Derivative Displaying Submicromolar in Vitro Activities against Both Trypanosoma brucei and cruzi” (ACS Med Chem Lett, 2020).
pEC50: −log10 of the molar value.

Legend:
Leishmania infantum = experiment: Antileishmanial activity against Leishmania infantum MHOM/MA/67/ITMAP-263 axenic amastigotes expressing luciferase plasmid assessed as reduction in parasite viability incubated for 48 hrs by Steady Glow reagent based luminescence assay; type: functional, organism-based; conditions: MHOM/MA/67/ITMAP-263, 48 h
[1] = tested on: Trypanosoma brucei brucei; experiment: Antitrypanosomal activity against Trypanosoma brucei brucei AnTat 1.9 trypomastigotes assessed as reduction in parasite viability incubated for 69 hrs by Alamar Blue dye based assay; type: functional, organism-based; conditions: AnTat 1.9, 69 h
In short: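 Bloodstream AnTat 1.9 parasites grown at 37°C, 5% CO₂ in MEM with Earle's salts (Baltz-type) plus 0.5 mM mercaptoethanol, 1.5 mM L-cysteine, 0.05 mM bathocuproine sulfate and 20% heat-inactivated horse serum. EC50 from nonlinear regression, three independent experiments in duplicate.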

HepG2 = experiment: (§1) Cytotoxicity against human HepG2 cells assessed as reduction in cell viability incubated for 72 hrs by MTT assay; type: cell-based; conditions: hepg2, 72 h
[2] = Selectivity index, ratio of CC50 for human HepG2 cells to EC50 for Trypanosoma brucei brucei trypomastigotes AnTat 1.9; type: toxicity; conditions: read-out: Ratio CC50/EC50
[3] = Half life in NMRI mouse at 25 mg/Kg, ig measured up to 24 hrs by LCMS analysis; type: ADME; conditions: in vivo, po
Trypanosoma cruzi = experiment: Antitrypanosomal activity against Trypanosoma cruzi CL Brener amastigotes infected in African green monkey Vero cells assessed as reduction in parasite growth incubated for 120 hrs at 24 hrs post-infection and measured on day 6 post-infection by hemocytometer based light microscopy; type: functional, organism-based
In short: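 Compounds, 2–4-fold serial dilutions over 0,1–25 µM final, applied for 120 h at 37°C. On day 6, released trypomastigotes pooled, centrifuged and counted by haemocytometer. EC50 by nonlinear regression; two experiments, triplicate wells.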

[4] = Electrochemical behavior of the compound assessed as redox potential corrected toward normal hydrogen electrode by cyclic voltammetry
[5] = tested on: Trypanosoma brucei brucei; experiment: Antitrypanosomal activity against blood stream form of Trypanosoma brucei brucei S427 trypomastigotes overexpressing NTR assessed as inhibition of parasite growth; type: functional, organism-based
[6] = tested on: Trypanosoma brucei brucei; experiment: Antitrypanosomal activity against bloodstream form of wild type Trypanosoma brucei brucei S427 trypomastigotes assessed as inhibition of parasite growth; type: functional, organism-based
[7] = as §1; type: cell-based; conditions: HepG2 cells
Leishmania donovani [8] = experiment: Antileishmanial activity against wild type Leishmania donovani BOB (MHOM/SD/62/1S-CL2D) promastigotes assessed as inhibition of parasite growth incubated for 72 hrs by resazurin dye based assay; type: functional, organism-based
In short: (§2)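 LdBOB promastigotes grown at 26 °C in modified M199; NTR1- or NTR2-overexpressing lines kept under nourseothricin (100 µg/mL). Triplicate cultures seeded at 5×10^4 parasites/mL with drug for 72 h; 50 µM resazurin added, fluorescence (ex 528/em 590 nm) read after a further 4 h.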

Leishmania donovani [9] = experiment: Antileishmanial activity against Leishmania donovani BOB (MHOM/SD/62/1S-CL2D) promastigotes overexpressing NTR1 assessed as inhibition of parasite growth incubated for 72 hrs by resazurin dye based assay; type: functional, organism-based; in short: as §2
Leishmania donovani [10] = experiment: Antileishmanial activity against Leishmania donovani BOB (MHOM/SD/62/1S-CL2D) promastigotes overexpressing NTR2 assessed as inhibition of parasite growth incubated for 72 hrs by resazurin dye based assay; type: functional, organism-based; in short: as §2
[11] = Microsomal stability in CD-1 mouse liver microsomes in presence of NADP measured up to 40 mins by LC-MS analysis; type: ADME, Microsome
In short: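 Compound incubated in duplicate with female CD-1 mouse microsomes at 37°C in 50 mM phosphate pH 7.4. Cofactors: 5 mM MgCl₂, 1 mM NADP, 0.4 U/mL G6PDH and 5 mM glucose-6-phosphate. […] Propranolol reference.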

[12] = Permeability of the compound in pH 7.4 Prisma HT buffer at 100 uM incubated for 4 hrs by PAMPA-BBB assay method; type: ADME; conditions: read-out: permeability
Leishmania donovani [13] = experiment: Selectivity index, ratio of EC50 for wild type Leishmania donovani BOB (MHOM/SD/62/1S-CL2D) promastigotes to EC50 for Leishmania donovani BOB (MHOM/SD/62/1S-CL2D) promastigotes overexpressing NTR1; type: functional
[14] = tested on: Trypanosoma brucei brucei; experiment: Selectivity index, ratio of EC50 for bloodstream form of wild type Trypanosoma brucei brucei S427 trypomastigotes to EC50 for blood stream form of Trypanosoma brucei brucei S427 trypomastigotes overexpressing NTR; type: functional
Plasma proteins = experiment: Plasma protein binding incubated for 4 hrs by LCMS analysis

| SMILES | pEC50 (Leishmania infantum) | pEC50 [1] | CC50 (HepG2) [µM] | selectivity ratio [2] | Activity [4] [V] | further results |
| --- | --- | --- | --- | --- | --- | --- |
| CSc1ccc(OCc2ncc([N+](=O)[O-])n2C)cc1 [FEXINIDAZOLE] | 5.47 | 6.40 | > 200 | > 500 | – | half-life [3]: 48 min; pEC50 (Trypanosoma cruzi): 5.52 |
| O=c1[nH]c2ccc(C(F)(F)F)cc2cc1Cl | < 4.00 | < 4.30 | > 100 | – | – | – |
| O=c1[nH]c2c([N+](=O)[O-])cc(C#CCO)cc2cc1Cl | 5.05 | 6.00 | 30.9 | 31 | – | – |
| O=c1ccc2cc(C(F)(F)F)cc([N+](=O)[O-])c2[nH]1 | 4.73 | 5.77 | 41.3 | 24 | -0.39 | – |
| CCCCCCCCCCCCCCCCOP(=O)([O-])OCC[N+](C)(C)C [MILTEFOSINE] | 6.10 | – | – | – | – | – |
| O=c1[nH]c2c([N+](=O)[O-])cccc2cc1Cl | 4.80 | 5.92 | – | 71 | -0.47 | – |
| Cc1ccc(C(=O)Nc2ccc(S(=O)(=O)O)c3cc(S(=O)(=O)O)cc(S(=O)(=O)O)c23)cc1NC(=O)c1cccc(NC(=O)Nc2cccc(C(=O)Nc3cc(C(=O)Nc4ccc(S(=O)(=O)O)c5cc(S(=O)(=O)O)cc(S(=O)(=O)O)c45)ccc3C)c2)c1 [SURAMIN] | – | 7.52 | > 100 | > 3330 | – | – |
| O=c1[nH]c2ccc(C(F)(F)F)cc2cc1Br | < 4.00 | < 4.30 | > 100 | – | – | – |
| O=c1ccc2cc(C(F)(F)F)ccc2[nH]1 | < 4.00 | < 4.30 | > 100 | – | – | – |
| Nc1cc(C(F)(F)F)cc2cc(Br)c(=O)[nH]c12 | < 4.00 | 5.06 | > 100 | > 11 | – | – |
| O=C(O)c1ccc(-c2cc3cccc([N+](=O)[O-])c3[nH]c2=O)cc1 | < 4.00 | 5.82 | – | 80 | -0.56 | pEC50 [5]: 5.38; pEC50 [6]: 5.27; CC50 at 72 h [7]: 120 µM |
| CC1CS(=O)(=O)CCN1/N=C/c1ccc([N+](=O)[O-])o1 (configuration not stated) [NIFURTIMOX] | – | – | – | – | – | pEC50 [5]: 6.22; pEC50 [6]: 5.72 |
| NCCCC(N)(C(=O)O)C(F)F (configuration not stated) [EFLORNITHINE] | – | 4.88 | > 100 | – | – | – |
| O=C(Cn1ccnc1[N+](=O)[O-])NCc1ccccc1 [BENZNIDAZOLE] | – | – | – | – | – | pEC50 (Trypanosoma cruzi): 6.30 |
| O=c1[nH]c2c([N+](=O)[O-])cc(Cl)cc2cc1Cl | 5.21 | 7.00 | 24.3 | 243 | -0.37 | – |
| O=c1[nH]c2c([N+](=O)[O-])cccc2cc1Br | – | – | – | 48 | -0.45 | pEC50 [5]: 5.41; pEC50 [6]: 4.75; pEC50 (Leishmania donovani [8]): 5.23; pEC50 (Leishmania donovani [9]): 6.33; pEC50 (Leishmania donovani [10]): 5.34 |
| O=c1[nH]c2c([N+](=O)[O-])cc(Br)cc2cc1Br | 5.19 | 7.30 | 16.6 | 332 | -0.37 | – |
| O=c1[nH]c2c([N+](=O)[O-])cc(C(F)(F)F)cc2cc1Br | 5.41 | 6.70 | 41.3 | 206 | -0.36 | pEC50 [5]: 6.05; pEC50 [6]: 5.17; t1/2 [11]: > 40 min; Papp at 4 h, 100 µM [12]: 45 ×10⁻⁶ cm/s; pEC50 (Leishmania donovani [8]): 5.39; pEC50 (Leishmania donovani [9]): 5.92; pEC50 (Leishmania donovani [10]): 5.31; Ratio EC50 (Leishmania donovani [13]): 3.5; Ratio EC50 [14]: 7; Activity (Plasma proteins): 99.4% |
| O=c1[nH]c2c([N+](=O)[O-])cc(C(F)(F)F)cc2cc1Cl | 5.04 | 6.24 | 31.4 | 55 | – | – |
| COc1ccc2cc(C(F)(F)F)cc([N+](=O)[O-])c2n1 | < 4.00 | 4.68 | > 100 | > 5 | -0.75 | – |
| C[C@@H]1[C@H](O)[C@@H](C)/C=C/C=C/C=C/C=C/C=C/C=C/C=C/[C@H](O[C@@H]2O[C@H](C)[C@@H](O)[C@H](N)[C@@H]2O)C[C@@H]2O[C@](O)(C[C@@H](O)C[C@@H](O)[C@H](O)CC[C@@H](O)C[C@@H](O)CC(=O)O[C@H]1C)C[C@H](O)[C@H]2C(=O)O [AMPHOTERICIN B] | 7.22 | – | – | – | – | – |
| O=c1[nH]c2c([N+](=O)[O-])cc(C#CCCCO)cc2cc1Cl | 5.00 | 6.07 | 32.7 | 38 | – | – |
| O=c1ccc2cc(Br)cc([N+](=O)[O-])c2[nH]1 | 4.94 | 7.15 | 27.9 | 399 | -0.4 | – |
| O=C(O)c1ccc(-c2cc3cc(Br)cc([N+](=O)[O-])c3[nH]c2=O)cc1 | 5.10 | 6.70 | 60.4 | 302 | -0.4 | pEC50 [5]: 7.00; pEC50 [6]: 5.40; t1/2 [11]: > 40 min; Papp at 4 h, 100 µM [12]: 1.27 ×10⁻⁶ cm/s; pEC50 (Leishmania donovani [8]): 5.70; pEC50 (Leishmania donovani [9]): 5.89; pEC50 (Leishmania donovani [10]): 5.68; Ratio EC50 [14]: 40 |
